Assay results: ChEMBL document CHEMBL4152256, “Structure-activity relationship of new antimalarial 1-aryl-3-susbtituted propanol derivatives: Synthesis, preliminary toxicity profiling, parasite life cycle stage studies, target exploration, and targeted delivery” (Eur J Med Chem, 2018)

What was measured:
[1] = Genotoxicity in Salmonella typhimurium TA1535 harboring pSK1002 assessed as survival at 0.0005 mg/ml in absence of Sprague-Dawley rat liver S9 fraction after by SOS/umu assay relative to control; type: toxicity, organism-based; settings: salmonella enterica subsp. enterica serovar typhimurium, read-out: Survival
[2] = Genotoxicity in Salmonella typhimurium TA1535 harboring pSK1002 assessed as umu gene induction at 0.0005 mg/ml in absence of Sprague-Dawley rat liver S9 fraction after by SOS/umu assay relative to control; type: toxicity, organism-based; settings: salmonella enterica subsp. enterica serovar typhimurium, read-out: FC
[3] = Genotoxicity in Salmonella typhimurium TA1535 harboring pSK1002 assessed as survival at 0.0005 mg/ml in presence of Sprague-Dawley rat liver S9 fraction after by SOS/umu assay relative to control; type: toxicity, organism-based; settings: salmonella enterica subsp. enterica serovar typhimurium, read-out: Survival
[4] = Drug internalization in liposomes assessed as zeta potential at 500 uM in presence of pH 4 citrate buffer solution (reference value: -2.73 mV); type: physicochemical; settings: artificial membrane, pH 4, 500 µM
Outline: (§1)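 Zeta potential of liposomes loaded with compound (500 µM drug per 10 mM lipid), measured in the pH 4.0 citrate hydration buffer and again after buffer exchange to PBS pH 7.4; drug-free liposomes of the same lipid composition served as reference.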

[5] = Drug internalization in liposomes assessed as zeta potential at 500 uM in presence of pH 7.4 PBS buffer solution (reference value: -16.48 mV); type: physicochemical; settings: artificial membrane, pH 7.4, 500 µM; outline: as §1
Plasmodium falciparum [6] = experiment: Antiplasmodial activity against Plasmodium falciparum 3D7 ring stage forms infected in immunoliposome encapsulated compound pre-loaded human RBC by [3H]-hypoxanthine incorporation assay; type: functional, organism-based; settings: 3D7, Erythrocyte
Plasmodium falciparum [7] = experiment: Antiplasmodial activity against Plasmodium falciparum 3D7 ring stage forms infected in human non-washed human RBC containing full drug dosages by [3H]-hypoxanthine incorporation assay; type: functional, organism-based; settings: 3D7, Erythrocyte
Plasmodium falciparum [8] = experiment: Ratio of IC50 for antiplasmodial activity against Plasmodium falciparum 3D7 ring stage forms infected in immunoliposome encapsulated compound pre-loaded human RBC by [3H]-hypoxanthine incorporation assay to IC50 for antiplasmodial activity against Plasmodium falciparum 3D7 ring stage forms infected in human non-washed human RBC containing full drug dosages by [3H]-hypoxanthine incorporation assay; type: functional
Plasmodium falciparum [9] = experiment: (§2) Antiplasmodial activity against chloroquine-sensitive Plasmodium falciparum 3D7 ring forms infected in human RBC incubated for 15 mins followed by compound removal and further incubation for 48 hrs by [3H]-hypoxanthine incorporation assay; type: functional, organism-based; settings: 3D7, Erythrocyte
Plasmodium falciparum [10] = experiment: as §2, with “RBC using compound encapsulated in to immunoliposome targeted to GPA” for “RBC”; type: functional, organism-based; settings: 3D7, Erythrocyte
Plasmodium falciparum [11] = experiment: Ratio of IC50 for antiplasmodial activity against chloroquine-sensitive Plasmodium falciparum 3D7 ring forms infected in human RBC incubated for 15 mins followed by compound removal and further incubation for 48 hrs by [3H]-hypoxanthine incorporation assay to IC50 for antiplasmodial activity against chloroquine-sensitive Plasmodium falciparum 3D7 ring forms infected in human RBC using compound …; type: functional
[12] = Drug encapsulation in liposomes assessed as encapsulation efficiency in citrate/phosphate buffered measured after buffer exchange with PBS by UV/Vis spectroscopy relative to untreated control; type: physicochemical; settings: artificial membrane
Outline: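 Compound loaded into DSPC:cholesterol:DSPE-PEG2000-Mal:DOPE-Rho (84.5:10:5:0.5) liposomes using a citrate (pH 4.0)/PBS pH gradient. Drug measured by UV/vis after SDS disruption at each step: citrate liposomes, after buffer exchange to PBS (chloroquine added to preformed liposomes here), and after ultracentrifugation. Encapsulation efficiency = % of drug that is encapsulated out of total drug in the sample.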

Plasmodium falciparum [13] = experiment: Antiplasmodial activity against Plasmodium falciparum 3D7 late stage forms infected in human non-washed human RBC containing full drug dosages by [3H]-hypoxanthine incorporation assay; type: functional, organism-based; settings: 3D7, Erythrocyte

Row | SMILES | viability at 0.0005 mg/ml [1] [%] | fold induction at 0.0005 mg/ml [2] | viability at 0.0005 mg/ml [3] [%] | Activity [4] [mV] | Activity [5] [mV] | IC50 (Plasmodium falciparum [6]) [µM] | IC50 (Plasmodium falciparum [7]) [µM] | Ratio IC50 (Plasmodium falciparum [8]) | IC50 (Plasmodium falciparum [9]) [µM] | IC50 (Plasmodium falciparum [10]) [µM] | Ratio IC50 (Plasmodium falciparum [11]) | Activity [12] [%] | IC50 (Plasmodium falciparum [13]) [µM]
1 | OC(CCN1CCN(C(c2ccccc2)c2ccccc2)CC1)c1ccc(F)c(F)c1 (stereo not drawn) | 110 | 0.7 | 94.7 | – | – | – | – | – | – | – | – | – | –
2 | N#Cc1ccc(N2CCC(NCCC(O)c3ccc(F)c4ccccc34)CC2)c(C(F)(F)F)c1 (stereo in doubt; 72) | – | – | – | 8.54 | -18.2 | 0.513 | 0.181 | 2.8 | 0.867 | 0.146 | 5.9 | 77.2 | 0.301
